Measurements: PubChem BioAssay AID493080 (Broad Institute, 2011)
Where “and” joins values, the source holds several entries; their conditions need not be identical. Equal values may be shown once. Calls of active or inactive are those of the source.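 The calls were made as follows: active = growth inhibition with fitted AC50 no more than ten times the top valid dose; inconclusive = flat fit at 30 to 70% inhibition, or bad fit; inactive = the rest, including rises in signal.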

Test system: not listed separately
Experiment: growth inhibition of fluconazole-resistant C. albicans, confirmation, dry powder retest, set 3 (AID 493080)
Settings: C. albicans CaCi-2 + fluconazole, Alamar Blue growth, 48 h; at 1.2 µM (top of the series)
How it was run: (§1)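 material = fluconazole-resistant C. albicans CaCi-2 | amount = fungal inoculum at starting A600 of 0.00015 | times = compound 48 h at 37 °C, dye 2 h at room temperature | also added = fluconazole co-treatment at 8 µg/mL | signal = Alamar Blue fluorescence, excitation 544 nm, emission 590 nm | buffer or medium = RPMI medium, MOPS-buffered | benchmarks = geldanamycin as positive control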

SMILES	activity change, negative = inhibition
COc1ccc2c(c1)c1nc3n(c(=O)c1n2CC(=O)N1CCC(C)CC1)CCS3	15.5% (inactive)

Same assay, conditions: C. albicans CaCi-2 + fluconazole, Alamar Blue growth, 48 h; at 12 µM (top of the series)

SMILES	activity change, negative = inhibition
CC(C)C(=O)N1CCN(c2ccccn2)CC1	6.09% (inactive)
CCCNC(=O)Cn1nc(-c2ccccc2)c2ccccc21	26.9% (inactive)
O=C(Cn1c2ccccc2c2nc3n(c(=O)c21)CCCS3)c1ccc(F)cc1	3.71% (inactive)
Cc1cccc(N2CCN(C(=O)c3ccc(Cl)cc3)CC2)n1	-17.4% (inactive)
O=C(O)Cn1nc(-c2ccccc2)c2ccccc21	-8.71% (inactive)
O=C(Cn1nc(-c2ccccc2)c2ccccc21)N1CCc2ccccc2C1	3.01% (inactive)
c1ccc(-c2n[nH]c3ccccc23)cc1	24.5% (inactive)
O=C(C1CCCCC1)N1CCN(c2ccccn2)CC1	-20.7% (inactive)
CNC(=O)Cn1nc(-c2ccccc2)c2ccccc21	10.1% (inactive)
CCCNC(=O)Cn1nc(-c2ccccc2)c2cc(Cl)ccc21	27.1% (inactive)
O=C(Cn1c2ccccc2c2nc3n(c(=O)c21)CCS3)NCCc1ccc(Cl)cc1	-0.805% (inactive)
CCCCC(=O)N1CCN(c2ccccn2)CC1	-2.66% (inactive)
O=C(c1ccccc1Cl)N1CCN(c2ccccn2)CC1	8.16% (inactive)
O=C(O)c1nn(Cc2ccc(Cl)cc2)c2ccccc12	-7.95% (inactive)
CCOC(=O)c1c2ccccc2nn1Cc1ccc(Cl)cc1	17.8% (inactive)
CCOC(=O)c1nn(Cc2ccc(Cl)cc2)c2ccccc12	4.97% (inactive)
COC(=O)Cn1nc(C)c2ccccc21	-1.03% (inactive)
O=C(Cn1nc(-c2ccccc2)c2ccccc21)NCc1ccc(Cl)cc1	-6.29% (inactive)
O=C(Cn1nc(C(=O)N2CCCCC2)c2ccccc21)N1CCOCC1	-6.13% (inactive)
N#Cc1ccc(C(=O)N2CCN(c3ccccn3)CC2)cc1	-16.1% (inactive)
N#Cc1cccnc1N1CCN(C(=O)c2ccc(Cl)cc2)CC1	-11.5% (inactive)
O=C(Cn1nc(-c2ccccc2)c2cc(Cl)ccc21)N1CCOCC1	-1.59% (inactive)
COC(=O)Cn1c(-c2ccccc2)nc2ccccc21	-5.95% (inactive)
N#Cc1cccc(N2CCN(C(=O)c3ccc(Cl)cc3)CC2)n1	0.43% (inactive)
COc1ccc2c(c1)c1nc3n(c(=O)c1n2CC(=O)N1CCC(Cc2ccccc2)CC1)CCS3	-1.27% (inactive)
COCCC(=O)N1CCN(c2ccccn2)CC1	-0.956% (inactive)
O=C(c1cccc(Cl)c1)N1CCN(c2ccccn2)CC1	8.07% (inactive)
O=C(c1ccc(Cl)cc1)N1CCN(c2cccc(C(F)(F)F)n2)CC1	-1.86% (inactive)

Test system: C. albicans CaCi-2 + fluconazole, Alamar Blue growth, 48 h
Experiment: as above
Settings: not given
How it was run: as §1

SMILES	AC50
O=C(Cn1c2ccccc2c2nc3n(c(=O)c21)CCS3)N1CCCC1	0.837 µM and 2.69 µM
COC(=O)Cn1nc(-c2ccccc2)c2ccccc21	2.11 µM
O=C(c1ccc(F)cc1)N1CCN(c2ccccn2)CC1	> 12 µM (inactive)
O=c1c2[nH]c3ccc(F)cc3c2nc2n1CCS2	2.96 µM
O=c1c2[nH]c3ccccc3c2nc2n1CCS2	8.16 µM
CC1CCN(C(=O)Cn2c3ccccc3c3nc4n(c(=O)c32)CCS4)CC1	2.2 µM
CC1CCN(C(=O)Cn2c3ccccc3c3nc4n(c(=O)c32)CCCS4)CC1	11 µM
COC(=O)Cn1nc(-c2ccc(C)cc2)c2ccccc21	8.98 µM
CCN(CC)C(=O)Cn1c2ccc(F)cc2c2nc3n(c(=O)c21)CCS3	0.685 µM
CCN(CC)C(=O)Cn1c2ccccc2c2nc3n(c(=O)c21)CCS3	1.67 µM and 1.82 µM
O=C(c1ccc(Cl)cc1)N1CCN(c2nc3ccccc3o2)CC1	12.1 µM
O=C(Cn1c2ccc(F)cc2c2nc3n(c(=O)c21)CCS3)N1CCCCCC1	1.36 µM
O=C(Cn1c2ccccc2c2nc3n(c(=O)c21)CCS3)N1CCOCC1	2.66 µM
COC(=O)Cn1nc(-c2ccccc2)c2cc(Cl)ccc21	8.1 µM
O=C(Cn1c2ccc(F)cc2c2nc3n(c(=O)c21)CCS3)N1CCCCC1	0.384 µM
O=C(Cn1c2ccc(F)cc2c2nc3n(c(=O)c21)CCS3)N1CCCC1	0.532 µM
O=C(c1ccc(Cl)cc1)N1CCN(c2ccc(C(F)(F)F)cn2)CC1	> 12 µM (inactive)
O=C(c1ccc(Cl)cc1)N1CCN(c2nc3ccccc3s2)CC1	4.12 µM
COc1ccnc(N2CCN(C(=O)c3ccc(Cl)cc3)CC2)c1	> 12 µM (inactive)
CC1CCN(C(=O)Cn2c3ccc(F)cc3c3nc4n(c(=O)c32)CCCS4)CC1	2.09 µM
O=C(Cn1c2ccccc2c2nc3n(c(=O)c21)CCS3)N1CCCCC1	2.08 µM
